Source: ChEMBL document CHEMBL3414496, “Synthesis and biological evaluation of novel 2-heteroarylimino-1,3-thiazolidin-4-ones as potential anti-tumor agents” (Eur J Med Chem, 2015)
Active and inactive are the calls of the source. The rule behind the calls is not given here.

Key:
[1] = Cytotoxicity against human HCT116 cells after 72 hrs by MTT assay; type: functional, cell-based; settings: HCT-116, 72 h
In short: (§1)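 Cells seeded at 10^4/well, exposed 24 h later to graded concentrations (0.01–100 µM) for 72 h at 37°C; MTT 0.5 mg/ml for 2 h, formazan dissolved in DMSO, absorbance at 570 nm. […] Colon lines in DMEM, breast lines in RPMI, both with 10% FCS.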

HT-29 [2] = experiment: Cytotoxicity against human HT-29 cells after 72 hrs by MTT assay; type: functional, cell-based; settings: HT-29, 72 h; in short: as §1
SW-620 = experiment: Cytotoxicity against human SW620 cells after 72 hrs by MTT assay; type: functional, cell-based; settings: SW-620, 72 h; in short: as §1
MCF7 = experiment: Cytotoxicity against human MCF7 cells after 72 hrs by MTT assay; type: functional, cell-based; settings: MCF7, 72 h; in short: as §1
MDA-MB-231 = experiment: Cytotoxicity against human MDA-MB-231 cells after 72 hrs by MTT assay; type: functional, cell-based; settings: MDA-MB-231, 72 h; in short: as §1
HT-29 [3] = experiment: Induction of cell cycle arrest in human HT-29 cells assessed as accumulation at subG1 phase at 0.5 to 10 uM by propidium iodide staining based flow cytometry; type: functional
HT-29 [4] = experiment: Growth inhibition of human HT-29 cells at cytotoxic IC50 level after 3 days by trypan blue dye exclusion assay; type: functional
In short: (§2)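 HT29 cells treated 48 h after seeding, dosed daily with daily medium change over three days; drug diluted in DMSO, controls 0.1% (v/v) DMSO. Cells trypsinized, mixed 1:1 with 0.04% trypan blue, live cells counted by hematimeter. Reported as mitotic index (treated/DMSO count); triplicates from two independent experiments.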

HT-29 [5] = experiment: Induction of cell cycle arrest in human HT-29 cells assessed as increase in accumulation at S phase at 0.5 to 10 uM by propidium iodide staining based flow cytometry; type: functional
HT-29 [6] = experiment: Growth inhibition of human HT-29 cells at 10 uM after 3 days by trypan blue dye exclusion assay; type: functional; settings: HT-29, 72 h, read-out: GI; in short: as §2

Compound	IC50 [1] [µM]	IC50 (HT-29 [2]) [µM]	IC50 (SW-620) [µM]	IC50 (MCF7) [µM]	IC50 (MDA-MB-231) [µM]	Activity (HT-29 [3])	growth inhibition (GI) (HT-29 [4]) [%]	Activity (HT-29 [5])	inhibition of growth at 10 µM (HT-29 [6]) [%]
COc1cccc(N2C(=O)CS/C2=N\c2csc(-c3ccc(C)cc3)c2)c1	41	> 50	> 50	> 50	> 50	–	–	–	–
O=C1N/C(=N/c2csc(-c3ccc(Cl)cc3)c2)S/C1=C\c1ccccn1	21.6	11.5	> 50	30.2	10.9	inactive	40	Active	–
COc1cccc(N2C(=O)CS/C2=N\c2csc(-c3cccc4ccccc34)c2)c1	–	> 50	–	> 50	–	–	–	–	–
COc1ccc(-c2cc(/N=C3/NC(=O)CS3)cs2)cc1	> 50	> 50	> 50	> 50	> 50	–	–	–	–
O=C1N/C(=N/c2csc(-c3ccc(Cl)cc3)c2)S/C1=C\c1ccccc1	11.2	10.5	> 50	> 50	18	inactive	–	Active	–
COc1cccc(N2C(=O)CS/C2=N\c2csc(-c3ccc(Cl)cc3)c2)c1	> 50	24.6	33	> 50	> 50	–	–	–	–
O=C1CS/C(=N\c2c[se]c(-c3ccc(Cl)cc3)c2)N1	–	> 50	> 50	> 50	–	–	–	–	–
O=C1N/C(=N/c2nc(-c3ccc(Cl)cc3)cs2)S/C1=C\c1ccc(F)cc1	7.5	2.9	> 50	> 50	> 50	–	–	–	–
Cc1ccc(N2C(=O)CS/C2=N\c2csc(-c3ccc(Cl)cc3)c2)cc1	–	28.9	> 50	> 50	–	–	–	–	–
O=C1CS/C(=N\c2csc(-c3ccc(Cl)cc3)c2)N1c1ccc(Cl)cc1	–	36.6	> 50	> 50	–	–	–	–	–
CN(C)c1ccc(N2C(=O)CS/C2=N\c2csc(-c3ccc(Cl)cc3)c2)cc1	–	29.2	–	> 50	–	–	–	–	–
COc1cccc(N2C(=O)CS/C2=N\c2csc(-c3ccccc3)c2)c1	–	38.3	–	–	–	–	–	–	–
Cc1ccc(/C=C2\S/C(=N\c3nc(-c4ccc(Cl)cc4)cs3)NC2=O)cc1	0.5	0.5	0.89	0.4	0.8	–	<25	–	40
O=C1N/C(=N/c2csc(-c3ccc(Cl)cc3)c2)S/C1=C\c1ccc(F)cc1	7.4	4.1	8.7	> 50	–	–	25	–	–
Cc1ccc(-c2cc(/N=C3/NC(=O)CS3)cs2)cc1	> 50	> 50	> 50	> 50	> 50	–	–	–	–
